Laboratory results published in ChEMBL document CHEMBL3243962, “Antileukemic activity of derivatives of 1,2-dimethyl-3,4-bis(hydroxymethyl)-5-phenylpyrrole bis(N-methylcarbamate)” (J Med Chem, 1979).

Assays:
[1] = tested on: Mus musculus; experiment: Toxicity in mouse P388 cells allografted CD2F1 mouse assessed as body weight loss at 50 mg/kg, ip of total 9 doses starting 24 hrs post tumor inoculation measured on day 5 of inoculation relative to control; format: organism-based; parameters: dose 50 mg/kg, route intraperitoneal; conditions: in vivo
In short: (§1)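 Male CD2F1 mice inoculated ip with 6×10^6 P388 leukemia cells. Compounds given ip as distilled water–Tween 80 suspension, nine daily doses starting 24 h after inoculation; six mice per dose group. Treated-minus-control body-weight change (T − C) and toxicity-day survivors recorded on day 5 (4 days after first dose).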

[2] = tested on: Mus musculus; experiment: Toxicity in mouse P388 cells allografted CD2F1 mouse assessed as body weight loss at 25 mg/kg, ip of total 9 doses starting 24 hrs post tumor inoculation measured on day 5 of inoculation relative to control; format: organism-based; parameters: dose 25 mg/kg, route intraperitoneal; conditions: in vivo; in short: as §1
[3] = tested on: Mus musculus; experiment: Toxicity in mouse P388 cells allografted CD2F1 mouse assessed as body weight loss at 12.5 mg/kg, ip of total 9 doses starting 24 hrs post tumor inoculation measured on day 5 of inoculation relative to control; format: organism-based; parameters: dose 12.5 mg/kg, route intraperitoneal; conditions: in vivo; in short: as §1
[4] = tested on: Mus musculus; experiment: Toxicity in mouse P388 cells allografted CD2F1 mouse assessed as body weight loss at 6.25 mg/kg, ip of total 9 doses starting 24 hrs post tumor inoculation measured on day 5 of inoculation relative to control; format: organism-based; parameters: dose 6.25 mg/kg, route intraperitoneal; conditions: in vivo; in short: as §1
[5] = tested on: Mus musculus; experiment: Toxicity in mouse P388 cells allografted CD2F1 mouse assessed as body weight loss at 3.12 mg/kg, ip of total 9 doses starting 24 hrs post tumor inoculation measured on day 5 of inoculation relative to control; format: organism-based; parameters: dose 3.12 mg/kg, route intraperitoneal; conditions: in vivo; in short: as §1
[6] = tested on: Mus musculus; experiment: Toxicity in mouse P388 cells allografted CD2F1 mouse assessed as mouse survival at 25 mg/kg, ip of total 9 doses starting 24 hrs post tumor inoculation measured on day 5 of inoculation relative to control; format: organism-based; parameters: dose 25 mg/kg, route intraperitoneal; conditions: in vivo
In short: (§2)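 Male CD2F1 mice bearing ip P388 leukemia (6×10^6 cells) were dosed ip with nine daily doses in distilled water–Tween 80 suspension, starting 24 h after inoculation. Survivors per group of 6 were counted on day 5, i.e. 4 days after the first dose. Body-weight change of treated minus control mice was also recorded.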

[7] = tested on: Mus musculus; experiment: Toxicity in mouse P388 cells allografted CD2F1 mouse assessed as mouse survival at 12.5 mg/kg, ip of total 9 doses starting 24 hrs post tumor inoculation measured on day 5 of inoculation relative to control; format: organism-based; parameters: dose 12.5 mg/kg, route intraperitoneal; conditions: in vivo; in short: as §2
[8] = tested on: Mus musculus; experiment: Toxicity in mouse P388 cells allografted CD2F1 mouse assessed as mouse survival at 6.25 mg/kg, ip of total 9 doses starting 24 hrs post tumor inoculation measured on day 5 of inoculation relative to control; format: organism-based; parameters: dose 6.25 mg/kg, route intraperitoneal; conditions: in vivo; in short: as §2
[9] = tested on: Mus musculus; experiment: Toxicity in mouse P388 cells allografted CD2F1 mouse assessed as mouse survival at 3.12 mg/kg, ip of total 9 doses starting 24 hrs post tumor inoculation measured on day 5 of inoculation relative to control; format: organism-based; parameters: dose 3.12 mg/kg, route intraperitoneal; conditions: in vivo; in short: as §2
[10] = tested on: P388; experiment: Antitumor activity against mouse P388 cells allografted in CD2F1 mouse assessed as increase in mouse survival at 50 mg/kg, ip of total 9 doses starting 24 hrs post tumor inoculation measured on day 5 of inoculation relative to control; format: functional; conditions: route intraperitoneal
In short: (§3)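 Male CD2F1 mice inoculated ip with 6×10^6 P388 leukemia cells. Dosing was ip as a suspension in distilled water–Tween 80, nine daily doses starting 24 h after inoculation. Activity was read as median survival time of treated vs control mice (% T/C); % T/C ≥ 120 was considered significant. Groups were 6 mice.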

[11] = tested on: P388; experiment: Antitumor activity against mouse P388 cells allografted in CD2F1 mouse assessed as increase in mouse survival at 25 mg/kg, ip of total 9 doses starting 24 hrs post tumor inoculation measured on day 5 of inoculation relative to control; format: functional; conditions: route intraperitoneal; in short: as §3
[12] = tested on: P388; experiment: Antitumor activity against mouse P388 cells allografted in CD2F1 mouse assessed as increase in mouse survival at 12.5 mg/kg, ip of total 9 doses starting 24 hrs post tumor inoculation measured on day 5 of inoculation relative to control; format: functional; conditions: route intraperitoneal; in short: as §3
[13] = tested on: P388; experiment: Antitumor activity against mouse P388 cells allografted in CD2F1 mouse assessed as increase in mouse survival at 6.25 mg/kg, ip of total 9 doses starting 24 hrs post tumor inoculation measured on day 5 of inoculation relative to control; format: functional; conditions: route intraperitoneal; in short: as §3
[14] = tested on: P388; experiment: Antitumor activity against mouse P388 cells allografted in CD2F1 mouse assessed as increase in mouse survival at 3.12 mg/kg, ip of total 9 doses starting 24 hrs post tumor inoculation measured on day 5 of inoculation relative to control; format: functional; conditions: route intraperitoneal; in short: as §3

CNC(=O)OCc1c(COC(=O)NC)c(-c2ccc(SC)cc2)n(C)c1C
Activity [1]: 2.9 g | Activity [2]: 3.1 g | Activity [3]: 4.3 g | Activity [4]: 1.4 g | Activity [5]: 2.1 g | Activity [6]: Non-toxic | Activity [7]: Non-toxic | Activity [8]: Non-toxic | Activity [9]: Non-toxic | T/C [10]: 150% | T/C [11]: 144% | T/C [12]: 144% | T/C [13]: 143% | T/C [14]: 187%
